In the library only some 2.6% were active in any assay of this set; here they are far more common.
XiGFP reactiv = activators of X-chromosome reactivation in mouse fibroblasts. XiGFP mouse fibroblasts, % GFP-positive cells imaging, 3 d; cells co-treated with 5-aza-dC sensitizer; scaled so ellipticine positive control = 100%. activation, % at 7.58 µM. actives 0.055% (n = 360,000);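 active = mean normalized replicate activation at least 10% and every replicate at or above 10%; inconclusive = only one of the two criteria met; inactive = mean below 10% and not all replicates reach 10%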;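 also: 0% = median of on-plate neutral control wells and 100% = ellipticine 6 µM median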
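Material: XiGFP fibroblasts, SV40-immortalized. Buffer or medium: DMEM plus 5-aza-dC sensitizer. Compound: single concentration per compound, delivered by pin transfer. Times: 3 days compound exposure. Controls: ellipticine 6 µM.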
Vif imaging = HIV Vif inhibition | actives 0.35% (n = 340,000) | inhibition, % at 7.49 µM | HEK293T cells, Vif self-association by quenched fluorescence, imaging, 24 h | AID 602346; in the data active = inhibition above about 50%, passing the limit was not always enough; inconclusive = no clear call, values can overlap the other calls; inactive = below about 31%
MITF TRPM1 HTS = activators of MITF-driven TRPM1 promoter activity in SK-MEL-5 cells | SK-MEL-5 TRPM1-promoter luciferase, 24 h; % of positive control, neutral wells = 0 | actives 0.75% (n = 300,000) | activation, % at 12.5 µM;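 active = mean activation of at least 80% with every replicate also reaching 80%; inconclusive = mean reaches 80% but some replicate falls short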;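 also: 0% = neutral control wells and 100% = parthenolide positive control wells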
Wnt bcat act = activates Wnt/beta-catenin signaling in a reporter cell assay; activator, plate reader; activation, % at 9.35 µM; actives 1.2% (n = 300,000); in the data active = activation above about 30%, passing the limit was not always enough; inconclusive = no clear call, values can overlap the other calls;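 also: 0% = neutral control wells and 100% = positive control wells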
esBAF inh = SWI/SNF esBAF complex inhibition; mouse ES cells, Bmi1-luciferase knock-in reporter, 24 h; 100% = twice the neutral-well signal; reporter increase, % at 12.5 µM; actives 2% (n = 350,000); AID 602393; in the data active = activation above about 40%; inconclusive = no clear call, values can overlap the other calls;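 also: 0% = median of the plate's neutral control wells and 100% = double that signal; a rise in the Bmi1 reporter signal indicates esBAF inhibition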
* = called active by the depositor; u = inconclusive; x = not tested or not shown.

SMILES | XiGFP reactiv | Vif imaging | MITF TRPM1 HTS | Wnt bcat act | esBAF inh
C[C@H](CO)N1C[C@H](C)[C@@H](CN(C)C(=O)Nc2ccc(F)cc2)Oc2ccc(NC(=O)Nc3ccccc3)cc2C1=O | -0.1 | x | x | x | -6.9
Cc1ccc2c(c1)sc1nc(=O)n(-c3cccc(Cl)c3)c(=O)n12 | x | -3.2 | 102.6* | x | 69.4*
CCCNC(=O)N1CC2(C1)CN(C(=O)CC)[C@@H](CO)c1c2c2ccc(OC)cc2n1C | 0.4 | x | x | x | x
COc1ccc(CNc2oc(-c3ccccc3)nc2C#N)cc1 | 0.4 | 4.3 | 5.1 | 5.8 | -0.2
CC[n+]1c(/C=C/c2ccc(OC)c(OC)c2)ccc2ccccc21 | -0.1 | 7.4 | x | 8.0 | 79.7*
COc1ccc(OCc2cc(C(=O)NC(C)c3cnn(C)c3)no2)c(Cl)c1 (configuration not stated) | 0.0 | 9.1 | 81.4* | 24.9 | 53.9*
N#C/C(=C/c1ccc(N2CCCCC2)o1)c1cccc(F)c1 | x | x | 46.3 | 2.7 | 74.3*
CC(=O)Nc1cc(C(=O)OCC(=O)c2ccc(Cl)cc2Cl)ccc1C | x | -5.4 | x | x | 7.1
O=C(Nc1ccc(F)cc1)c1ccc2nsnc2c1 | -0.2 | -1.7 | 77.5 | 39.2* | u
CCCN1C(=O)/C(=C\C=C2\N(CC)c3ccccc3C2(C)C)SC1=S | 0.4 | 166.5* | 5.1 | -4.4 | -8.9
Cc1ccc(C(=O)CC(=O)c2cccc(F)c2)c(O)c1 | x | -8.3 | x | x | 46.2*
COc1ccc(-c2cc3cc(OC)c(OC)cc3cn2)cc1 | 0.0 | -1.5 | 72.2 | u | 67.6*
C/C=C/c1cnc2c(c1)C(=O)N([C@@H](C)CO)C[C@H](C)[C@@H](CN(C)S(=O)(=O)c1ccccc1F)O2 | -0.4 | x | x | x | 14.5
CN(C)c1ccc(C(=O)OCC(=O)c2ccc[nH]2)cc1 | 0.1 | -7.3 | 137.3* | 9.0 | 71.6*
Cc1ccc(N=C(c2cccs2)N2CCOCC2)cc1 | x | 63.4* | 26.3 | 15.4 | 26.8
O=C(C[C@H]1CC[C@@H](NC(=O)C2CCC2)[C@@H](CO)O1)NC1CCC1 | -0.5 | x | x | x | -0.5
CC1CCC(NC(=O)c2ccc(Br)o2)CC1 (configuration not stated) | 0.0 | -3.9 | x | 1.3 | 13.3
COc1ccc(/C=C/C2=Nc3ccccc3NC(C)(C)C2)cc1OC | 0.1 | 0.8 | u | 39.9* | 43.7*
CNC[C@@H]1Oc2c(NC(C)=O)cccc2C(=O)N(C)C[C@H]1C | 0.0 | x | x | x | x
Cc1ccc(-c2nc(NCc3ccco3)n(C(=O)c3ccco3)n2)cc1 | 0.0 | -13.8 | 59.6 | 14.9 | 59.7*
CC1(C)CC(=O)C(/C=N/n2c(C(F)(F)F)nc3ccccc3c2=O)=C(O)C1 | x | 85.5* | 1.2 | -0.8 | 4.2
CCCC#Cc1cnc2c(c1)C(=O)N([C@@H](C)CO)C[C@H](C)[C@@H](CN(C)C(=O)Nc1ccccc1OC)O2 | -0.3 | x | x | x | 1.0
CCOc1ccc2nc(NC(=O)c3cnccn3)sc2c1 | x | -1.3 | 55.6 | 7.7 | 49.2*
Cc1ccc(OCC(=O)O/N=C(\N)c2ccccn2)cc1 | 0.1 | 13.4 | 79.6 | -2.5 | 46.4*
CCCC(=O)Nc1ccc2c(c1)C(=O)N(C)C[C@H](OC)[C@@H](C)CN(CCC(F)(F)F)[C@H](C)CO2 | 0.0 | x | x | x | -12.4
SMILES | XiGFP reactiv | Vif imaging | MITF TRPM1 HTS | Wnt bcat act | esBAF inh
O=C(Nc1ccc2c(c1)OCCO2)c1oc2ccccc2c1NC(=O)C1CC1 | 0.0 | -7.5 | 1.1 | 4.9 | x
Oc1csc(Cc2nc(-c3ccc4ccccc4c3)cs2)n1 | x | -17.5 | x | x | 69.3*
COc1ccc(C(C#N)N2CCC(c3ccccc3)=N2)cc1OC (configuration not stated) | 0.1 | 2.1 | 10.5 | 8.6 | x
c1ccc2nc(-c3nccs3)ccc2c1 | -0.1 | 0.6 | 90.8* | 7.8 | x
C[C@@H]1CN([C@H](C)CO)C(=O)c2cccc(NS(=O)(=O)c3ccc(Cl)cc3)c2O[C@H]1CN(C)C(=O)Nc1ccc(C(F)(F)F)cc1 | -1.0 | x | x | x | -3.5
O=C(Nc1cccnc1Cl)c1cc(-c2ccco2)on1 | x | -5.7 | x | 58.5* | 45.7*
CN1CCN(C(=O)C[C@H]2C[C@@H]3c4cc(NC(=O)c5cccnc5)ccc4O[C@@H]3[C@@H](CO)O2)CC1 | -0.1 | x | x | x | 4.6
COCCC1CCCCN1C(=O)c1ccc2nc(Cc3ccccc3F)oc2c1 (configuration not stated) | 0.2 | x | 134.4* | 12.8 | x
CCC(=O)N1[C@@H]2c3ccc(C4=CCCC4)c(=O)n3C[C@H]1[C@H](CO)[C@H]2C(=O)N[C@@H](C)c1ccccc1 | -0.1 | x | x | x | -6.4
CCN(CC)C(=O)Nc1cnc2ccccc2c1 | x | -20.6 | 12.2 | x | -7.8
Fc1cccc(Cl)c1/C=N/Nc1ccccn1 | 8.7 | -4.3 | 35.2 | 16.8 | 55.7*
C(=N\Nc1nccc(-c2cccnc2)n1)/c1ccccc1 | -0.1 | 0.1 | x | 48.7* | x
COCC(=O)Nc1ccc2c(c1)OC[C@@H](C)N(Cc1cncnc1)C[C@H](C)[C@H](OC)CN(C)C2=O | 0.3 | x | x | x | x
CN(C)C(=O)C[C@H]1CC[C@@H]2[C@H](COC[C@@H](O)CN2S(=O)(=O)c2ccccc2)O1 | 0.1 | x | x | x | -4.0
CCOC(=O)N(C)C[C@@H]1OCc2ccccc2-c2c(n(C)c3ccccc23)C(=O)N([C@@H](C)CO)C[C@H]1C | 0.3 | x | x | x | 0.1
Nc1[nH]c(N=NC(=O)c2ccccc2O)c2ccccc12 | -0.1 | 5.4 | 17.4 | 70.8* | x
CC(C)C#Cc1ccc([C@@H]2[C@H]3CN(C(=O)Cc4cccnc4)CC(=O)N3[C@H]2CO)cc1 | 0.4 | x | x | x | x
O=C(CCCOc1ccc(Cl)cc1)N1CCOCC1 | x | 6.6 | x | 10.4 | 29.4
CCOC(=O)c1c(-c2ccc(C)cc2)csc1NC(=O)c1cc2ccccc2oc1=O | 0.6 | 2.1 | 1.9 | 12.0 | 48.8*
COc1ccc(C(=O)c2sc(Nc3ccccc3)nc2C)cc1 | 0.0 | -5.9 | 20.2 | 1.1 | 14.6
C=CCn1c(O)c(N=Nc2ccccc2[N+](=O)[O-])c2ccccc21 | 0.1 | -1.5 | x | 1.3 | 57.9*
CC(C)(C)C(=O)Nc1ccc(N=Nc2ccccc2)cc1 | 0.0 | -4.8 | -18.5 | -8.4 | -60.9
Cc1ccc(-c2noc(CN3CCCCC3)n2)cc1 | x | -3.1 | x | x | 34.4
Cc1noc(C)c1S(=O)(=O)Nc1ccc2c(c1)C(=O)N([C@H](C)CO)C[C@@H](C)[C@H](CN(C)S(=O)(=O)c1cn(C)cn1)OCCCC[C@@H](C)O2 | -0.1 | x | x | x | -2.3
CCCCCC(=O)Nc1ccc(Cc2ccncc2)cc1 | x | 80.1* | -15.2 | x | -2.1
SMILES | XiGFP reactiv | Vif imaging | MITF TRPM1 HTS | Wnt bcat act | esBAF inh
COc1ccccc1CC(=O)Nc1ccc(-c2noc(COc3ccc(Br)cc3)n2)cc1 | x | 16.8 | x | x | x
CC(C)NC(=O)c1ccc2c3n(nc2c1)-c1ccccc1CO3 | 0.1 | x | -13.1 | 17.6 | -45.0
COc1ccc(-c2cn3nc(C)c(C)nc3n2)cc1OC | 0.1 | -0.4 | u | u | 46.7*
O=C(Nc1nc(-c2ccc(F)c(F)c2)cs1)C1=COCCO1 | 0.5 | -5.7 | 62.3 | 8.6 | 52.6*
C[C@@H]1CCCCO[C@@H](CN(C)C(=O)NC2CCCCC2)[C@H](C)CN([C@@H](C)CO)C(=O)c2cc(NS(=O)(=O)c3ccc(F)cc3)ccc2O1 | 0.3 | x | x | x | 7.1
O=C(Nc1ccc(CN2CCOCC2)cc1)c1ccc(F)cc1 | 0.0 | -1.4 | 66.1 | 11.5 | 16.1
Cc1cccc(NC(=O)/C(C#N)=C/c2cn(CC(=O)NCc3ccco3)c3ccccc23)c1C | -0.3 | 72.3* | -28.9 | -6.7 | 8.5

Screening data from PubChem BioAssay.
